Reference: publication PMC3268818 (Journal of Molecular Biology, 2011)

Experiments:
BclXL_FL [1] = assay: Steady-state fluorescence; parameters: species or system human; conditions: BclXL_FL alone, 5μM; SSF, excitation 290nm, pH 8.0, 25 °C
[2] = SEC-coupled analytical light scattering; format: physicochemical, human; conditions: for oligomeric state in solution / Mw/Mn / Rg/Rh / dimer fraction / approximate mass of higher-order oligomer: ALS; for oligomeric state in solution / Rh / Mn / Mw/Mn / Mw / Rg / Rg/Rh / dimer fraction: pH 8, 10°C; for Rh: hydrodynamic radius, ALS (DLS); for Rh / Mn / Mw / Rg: at least three independent measurements; for Rh / Mn / Mw/Mn / Mw / Rg / Rg/Rh: ± one standard deviation; for Mn: number-average molar mass; for Mn / Mw / Rg: ALS (SLS); for Mw/Mn: polydispersity; for Mw: weighted-average molar mass; for Rg: radius of gyration; for Rg/Rh: shape ratio
How it was run: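 His-tagged human BclXL (residues 1–233 or 1–200) was expressed in E. coli and purified by Ni-NTA then SEC. It was run at 10–50μM starting concentration in 50mM sodium phosphate, 100mM NaCl, 1mM EDTA, 5mM β-mercaptoethanol, pH 8.0, on Superdex 200 at 1ml/min and 10°C. Mw, Mn and Rg came from triple-angle SLS (Zimm fit); Rh came from DLS at 90° (Stokes-Einstein). n≥3, ±SD.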

BclXL_FL [3] = assay: TEM of negatively-stained BclXL_FL; parameters: species or system human; conditions: 25μM BclXL_FL alone; 50mM Sodium phosphate, pH 8.0, negative staining
How it was run: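 Full-length His-tagged human BclXL (residues 1–233) was expressed in E. coli and purified by Ni-NTA and SEC. It was imaged at 25μM, alone or with a 10-molar excess of a 20-mer BH3 peptide, in 50mM sodium phosphate pH 8.0. Samples were negatively stained and viewed by TEM at 80kV and 105,000 magnification.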

BclXL_FL [4] = assay: DSC thermal stability of BclXL_FL; format: physicochemical, human; conditions: BclXL_FL alone, 50mM Sodium phosphate, pH 8.0, 10–50μM protein, 40–120°C, 1°C/min, 3atm, repeated at least three times

Row | Substance | oligomeric state in solution [2] | Rh ([2]; Dimer) [Å] | Mn ([2]; Dimer) [kD] | Mw/Mn ([2]; Dimer) | Mw ([2]; Dimer) [kD] | Rh ([2]; Monomer) [Å] | Mn ([2]; Monomer) [kD] | Mw/Mn ([2]; Monomer) | dimer fraction [2] | further results
1 | BclXL_FL: Full-length BclXL (residues 1–233), human, with an N-terminal His-tag, expressed in Escherichia coli | predominantly associates into higher-order oligomers | 47 ± 2 | 61 ± 3 | 1.01 ± 0.01 | 62 ± 3 | 36 ± 1 | 31 ± 1 | 1.00 ± 0.01 | minor fraction | intrinsic fluorescence relative to BclXL_dTM (BclXL_FL [1]): much higher than that observed for the BclXL_dTM construct; Rh ([2]; Multimer): 99 ± 2 Å; Mn ([2]; Multimer): 321 ± 25 kD; Mw/Mn ([2]; Multimer): 1.14 ± 0.02; Rg ([2]; Multimer): 107 ± 4 Å; Rg/Rh ([2]; Multimer): 1.10 ± 0.01; Mw ([2]; Multimer): 361 ± 26 kD; Rh ([2]; Polymer): 175 ± 6 Å; Mn ([2]; Polymer): 3134 ± 147 kD; Rg ([2]; Polymer): 198 ± 8 Å; Rg/Rh ([2]; Polymer): 1.13 ± 0.02; Mw ([2]; Polymer): 3355 ± 188 kD; oligomer equilibrium on SEC re-analysis ([2]; SEC-resolved fractions re-analyzed on SEC column): reversible monomer-dimer-multimer-polymer equilibrium; approximate mass of higher-order oligomer ([2]; multimer): ~ 300 kD; approximate mass of higher-order oligomer ([2]; polymer): ~ 3000 kD; TEM appearance (BclXL_FL [3]): rod-like appearance in solution; melting temperature (Tm) (BclXL_FL [4]): > 120 °C
2 | BclXL_dTM: BclXL in which the TM domain is deleted (residues 1–200), human, with an N-terminal His-tag, expressed in Escherichia coli | largely monomeric in solution | 41 ± 3 | 54 ± 2 | 1.00 ± 0.01 | 54 ± 2 | 33 ± 2 | 28 ± 2 | 1.00 ± 0.00 | minor fraction | 
